Hits are enriched below; roughly 2.3% of the tested compounds scored in any of these assays.
TAAR1 ag = human TAAR1 agonists, primary screen, Fluo-8 calcium fluorescence, CHO RD-HGA16 cells; vehicle wells 0%, saturating PEA agonist 100%; activation, % at 3 µM; 360,000 compounds, 0.99% hits; AID 624467, 2012;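 active = activation above the mean activation of all test compounds in the run plus 3 SD, cut at about 38% in these data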
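Repeats: no replicates (n 1) | Material: CHO-derived RD-HGA16 cells with stable Gα16 and human TAAR1 | Technique: Kinetic Fluo-8 calcium fluorescence | Schedule: 17-24 h seeding, 75 min 37 °C dye, 30 min RT | Evaluation: % activation from peak over basal fluorescence ratio, DMSO-to-PEA scaled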
TAAR1 antagonist = human TAAR1 antagonists, primary screen, Fluo-8 calcium fluorescence, CHO RD-HGA16 cells; AID 624466, 2012; Trace amine-associated receptor 1 (Homo sapiens), Q96RJ0; 360,000 compounds, 1.5% hits; antagonist; inhibition, % at 3 µM;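 active = inhibition above a per-plate cutoff, the mean inhibition of test compounds on that plate plus 3 SD, cut at about 49% in these data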;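 also: 0% = DMSO plus EC80 beta-PEA response and 100% = DMSO alone without agonist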
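Material: CHO RD-HGA16 cells bearing hTAAR1; compound dosing: one-point dosing, 3 µM nominal final; schedule: dye loading 75 min at 37 °C, then 30 min room temperature; measured by: calcium fluorescence with Fluo-8; control set: vehicle and agonist controls; replication: n of 1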
V1R ag counter = agonists of human V1a receptor, primary screen, counter-screen for OXTR agonist project, fluorescence, CHO-V1R cells; Vasopressin V1a receptor (Homo sapiens), P37288; Fluo-8 calcium fluorescence, agonist mode; 0% DMSO, 100% 3 nM vasopressin; activation, % at 3 µM; 320,000 compounds, 0.25% hits; AID 2797, 2010;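 active = activation above the mean activation of all tested compounds plus 3 SD, per screening run, cut at about 20% in these data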;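 also: signal is peak over basal fluorescence ratio across a 100 second FLIPR read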
Target sequence (P37288 whole entry, looked up): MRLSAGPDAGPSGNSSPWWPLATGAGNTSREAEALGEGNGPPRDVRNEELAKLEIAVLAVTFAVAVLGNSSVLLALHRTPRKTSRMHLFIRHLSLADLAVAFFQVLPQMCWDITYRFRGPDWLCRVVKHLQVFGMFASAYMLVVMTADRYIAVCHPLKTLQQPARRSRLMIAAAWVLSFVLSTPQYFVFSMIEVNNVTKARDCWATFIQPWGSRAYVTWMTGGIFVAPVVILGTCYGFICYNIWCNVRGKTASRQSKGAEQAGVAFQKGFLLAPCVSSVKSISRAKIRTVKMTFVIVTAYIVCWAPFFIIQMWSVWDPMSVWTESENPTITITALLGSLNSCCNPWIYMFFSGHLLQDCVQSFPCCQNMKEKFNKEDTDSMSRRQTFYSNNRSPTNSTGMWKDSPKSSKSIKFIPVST
OXTR potentiator = human OXTR potentiators, primary screen, fluorescence, CHO-OTR cells, Fluo-8 calcium; Fluo-8 calcium fluorescence, potentiator mode; 0% = oxytocin EC15, 100% = EC100; activation, % at 3 µM; 320,000 compounds, 0.061% hits;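 active = activation above that plate's cutoff, the mean activation of tested compounds plus 3 SD, cut at about 6.6% in these data, passing the limit was not always enough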;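 also: 100% uses oxytocin at 75 nM as the full agonist control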
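Replication – single well per compound, singlicate · Assay system – CHO cell line stably expressing human OTR · Timing – 6 min pre-incubation, 100 s read · Measure – normalized max/min fluorescence ratio, % activation · Doses – 3.0 µM, one dose · Detection – Fluo-8 calcium dye fluorescence · Probe or stimulus – oxytocin near EC15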
OXTR agonist = human OXTR agonists, primary screen, fluorescence, CHO-OTR cells, Fluo-8 calcium | 320,000 compounds, 0.32% hits | activation, % at 3 µM | Oxytocin receptor (Homo sapiens), P30559 | Fluo-8 calcium fluorescence; normalized: DMSO 0%, oxytocin 100% | AID 2435, 2010;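 active = activation above the mean of all tested compounds plus 3 SD, cutoff set per screening run, cut at about 20% in these data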;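 also: peak over basal fluorescence ratio from a 100 s FLIPR kinetic read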
Starred values were filed as active, the others as inactive; . = not tested or not shown.

SMILES	TAAR1 ag	TAAR1 antagonist	V1R ag counter	OXTR potentiator	OXTR agonist
O=C(NCCC1=CCCCC1)C(=O)NCc1ccncc1	20	12	2	-2	0
CCN(CC(=O)Nc1c(F)cccc1F)C(=O)CCN1C(=O)C2CCCCC2C1=O (stereo not drawn)	1	12	0	-8	1
C[C@@H]1CN(C(=O)OC(C)(C)C)CCN1c1ccc(N2CCS(=O)(=O)CC2)c(C#N)c1	12	16	.	.	.
Fc1ccc(C2=CC(c3ccc(Br)o3)n3ncnc3N2)cc1 (stereo not drawn)	.	.	34*	-12	51*
COc1ccc(-c2coc3c(C(=O)Nc4cc(OC)c(OC)c(OC)c4)cccc23)c(C)c1	1	63*	.	.	.
O=C1CN(C(=O)/C=C/c2ccco2)c2ccccc2N1	5	-2	1	3	0
CC(c1ccon1)N(C)Cc1cn(Cc2ccccc2)nc1-c1ccc2c(c1)OCO2 (stereo not drawn)	14	36	0	0	0
N#C/C(=C/c1ccc(N2CCOCC2)o1)c1ccc(Br)cc1	29	57*	1	-14	6
N=c1c2c(-c3ccccc3)c(-c3ccccc3)n(Cc3ccco3)c2ncn1Cc1ccccc1	16	8	23*	-19	21*
O=C(CSCc1ccc(Br)cc1)NCCc1ccccc1	40*	-5	-1	1	-2
CC(C)OC(=O)c1c2c(n3ccccc13)C(=O)c1ccccc1C2=O	40*	45	31*	-17	25*
Cc1cc(NC(=O)CN2C(=O)NC(C)(c3ccccc3Cl)C2=O)no1 (stereo not drawn)	1	7	1	4	2
O=C(OCn1ncc(Cl)c(Cl)c1=O)c1ccc(F)cc1	.	.	-1	-2	-3
CC(C)n1cc(CN2CCCC(C(=O)Nc3ccccc3Oc3cccnc3)C2)cn1 (stereo not drawn)	1	-13	-1	-5	-1
CCC1Nc2ncnc(N3CCc4ccccc4C3)c2N(Cc2ccc(Cl)cc2)C1=O (stereo not drawn)	40*	-1	1	-9	-1
Cc1onc(-c2c(Cl)cccc2Cl)c1COC(=O)c1ccc(Cl)cc1[N+](=O)[O-]	-1	-12	1	2	-1
Cc1nc(N2CCN(c3ccccc3O)CC2)c2c(-c3ccccc3)csc2n1	3	31	-1	-10	-1
O=C(Nc1ccccc1)Nc1ccc2nnsc2c1	30	3	15	-18	13
COc1ccc(/C=N/Nc2ccc([N+](=O)[O-])cc2)cc1O	40*	23	2	-16	3
Cc1[nH]nc(SCC(=O)NCCc2ccccc2)c1[N+](=O)[O-]	39*	75*	-1	3	1
COc1ccc(CNC(=O)[C@H](C)[C@@H]2C[C@@]2(C)[C@@H](NC(=O)OCc2ccccc2)c2ccccc2)cc1OC	18	28	2	-7	0
O=C(Nc1cccc(S(=O)(=O)NC2=NCCC2)c1)c1cc(-c2ccccn2)nc2ccccc12	12	51*	1	0	0
Cc1cc(F)ccc1-c1cc(C(=O)NCc2ccc(C(F)(F)F)cc2)[nH]n1	56*	71*	.	.	.
Cc1ccc(-c2nnc(SCC(=O)N/N=C/c3ccccc3C(=O)O)n2-c2ccc(Cl)cc2)cc1	1	-31	0	-1	0
CCN(CC)S(=O)(=O)c1ccc(/C=C/C(=O)OCC(=O)Nc2cccnc2Cl)cc1	17	49*	8	-9	8
SMILES	TAAR1 ag	TAAR1 antagonist	V1R ag counter	OXTR potentiator	OXTR agonist
O=C(Cc1ccc(Br)cc1)NNC(=O)Nc1ccc(Cl)cc1	2	3	2	-5	1
Cc1cc(/C=N/NC(=O)c2cc3ccccc3o2)c(C)n1C	11	54*	-1	-10	-1
CC1(C(=O)Nc2cnc3ccccc3c2)CCN1Cc1ccccc1OC(F)F (stereo not drawn)	4	62*	.	.	.
O=C(O)c1cc(Cl)ccc1-c1ccc(/C=C/c2cc(C(F)(F)F)[nH]c(=O)n2)o1	67*	9	17	-8	14
CCOc1ccc(C(C)NC(=S)NCc2ccc(Cl)cc2)cc1 (stereo not drawn)	45*	21	18	-28	17
COc1ccc(C(=O)OC2C(OC)OCC(O)C2O)cc1 (stereo not drawn)	2	-23	.	.	.
COc1cc2c(cc1OC)C(c1ccccc1C(F)(F)F)CC(=O)N2 (stereo not drawn)	3	-23	0	-4	0
COc1ccc(-c2csc(NC(=S)NC(=O)c3cccs3)n2)cc1OC	4	50*	.	.	.
O=C1NC[C@H](CCCCN2C[C@H](Cc3ccc(O)cc3)N(CCC3CCCCC3)C(=O)C2=O)N(CCC2CCCCC2)C1=O	3	-19	.	.	.
Cc1ccc(C)c(CN2CCC(CNC(=O)Nc3ccc(F)c(Cl)c3)CC2)c1	38*	6	5	-19	15
O=S(=O)(NCC(Nc1ccccc1)c1ccccc1)c1ccc(Cl)cc1 (stereo not drawn)	-1	51*	0	-16	-2
O=C(COC(=O)Cn1cnc2ccccc21)Nc1cccc(S(=O)(=O)N2CCOCC2)c1	5	0	1	2	1
CS(=O)(=O)Nc1ccc(C(=O)Nc2ccccc2-c2ccccc2)cc1	3	-3	1	2	2
C/C(=N\NC(=O)c1ccc(O)cc1)c1ccc(N2CCOCC2)cc1	2	19	0	4	1
Cn1c(N2CCN(C(c3ccccc3)c3ccccc3)CC2)nc2ccccc21	1	50*	1	-6	-2
COC(=O)[C@]12CCCCC=C1N(CCc1ccc(OC)c(OC)c1)C(=O)[C@H](CC(=O)N1CCSCC1)C2	12	61*	.	.	.
CC1(C(=O)Nc2cnc3ccccc3c2)CCN1C(=O)c1ccccc1CCc1ccccc1 (stereo not drawn)	0	30	.	.	.
Cc1ccccc1OCC(=O)OCC(=O)NC1CCCC(C)C1C (stereo not drawn)	5	21	.	.	.
CC(=O)c1cccc(NC(=O)COC(=O)c2cccc(N3C(=O)c4ccccc4C3=O)c2)c1	18	49*	4	-13	2
CC(C)C[C@@H](CNCC(=O)[C@H](C)NC(=O)c1[nH]cnc1C(=O)N[C@@H](C)CN)NC(=O)c1nc[nH]c1C(=O)N[C@@H](CC(=O)O)C(=O)O	0	-11	.	.	.
CCOC(=O)C1CCCN(C(=O)C2c3ccccc3Oc3ccccc32)C1 (stereo not drawn)	13	8	35*	-4	44*
CN(C)c1ccc(NC(=O)Nc2ccc3snnc3c2)cc1	22	58*	9	-32	10
O=C(N/N=C/C=C\c1ccccc1[N+](=O)[O-])c1cc(-c2ccc3ccccc3c2)n[nH]1	2	53*	.	.	.
